Laboratory results published in ChEMBL document CHEMBL1961794, “Regulation of circadian behaviour and metabolism by synthetic REV-ERB agonists” (Nature, 2012).
Calls of active or inactive are those of the source. The calls are words filed in the database; no cut-off is given here.

Experiments:
[1] = molecular target: Bile acid receptor (Homo sapiens) (UniProt Q96RI1); test: Effect on BAR(NR1H4) dependent reporter activity in HEK293 cells at 20 uM; format: cell-based
Summary of the method: (§1)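 Specificity panel covering all 48 human nuclear receptors. HEK293 cells cotransfected with Gal4 DNA-binding domain–nuclear receptor fusions and a luciferase reporter. Compound tested at a single 20 μM concentration. Mean ± s.e.m., n=3.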

[2] = molecular target: Nuclear receptor ROR-gamma (Homo sapiens) (UniProt P51449); test: Effect on RORG(NR1F3) dependent reporter activity in HEK293 cells at 20 uM; format: cell-based; summary of the method: as §1
[3] = Brain concentration after 8 hours at 10mg/kg ip dose (10mg/ml suspension in 10%DMSO/10%Tween80); format: ADME, organism-based; settings: mouse
Summary of the method: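 Mice given a single 10mg/kg i.p. dose as a 10mg/ml suspension in 10/10/80 DMSO/Tween80/water. Brain levels (μM) measured at 2h and 8h post injection, with plasma sampled at 1, 2, 4 and 8h. Mean ± s.e.m., n=3.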

[4] = molecular target: Nuclear receptor ROR-alpha (Homo sapiens) (UniProt P35398); test: Effect on RORA(NR1F1) dependent reporter activity in HEK293 cells at 20 uM; format: cell-based; summary of the method: as §1
[5] = molecular target: Retinoic acid receptor RXR-alpha (Homo sapiens) (UniProt P19793); test: Effect on RXRA(NR2B1) dependent reporter activity in HEK293 cells at 20 uM; format: cell-based; summary of the method: as §1
[6] = Plasma concentration after 2 hours at 100mg/kg ip dose (10mg/ml solution in 15% Cremophor); format: ADME, organism-based; settings: mouse, read-out: Conc_plasma
Summary of the method: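 Single 100 mg/kg i.p. dose given to mice as a 10 mg/ml solution in 15% Cremophor. Plasma drug concentration (μM) was measured at 2 and 8 h post-injection. Mean ± s.e.m., n=3.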

[7] = Plasma concentration after 4 hours at 10mg/kg ip dose (10mg/ml suspension in 10%DMSO/10%Tween80); format: ADME, organism-based; settings: mouse, read-out: Conc_plasma
Summary of the method: (§2)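 Mice received a single 10 mg/kg i.p. dose as a 10 mg/ml suspension in DMSO/Tween80/water (10/10/80). Plasma was sampled at 1, 2, 4 and 8 h post-injection and drug concentration reported in μM. Mean ± s.e.m., n=3.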

[8] = molecular target: Androgen receptor (Homo sapiens) (UniProt P10275); test: Effect on AR(NR3C4) dependent reporter activity in HEK293 cells at 20 uM; format: cell-based; summary of the method: as §1
[9] = molecular target: Hepatocyte nuclear factor 4-alpha (Homo sapiens) (UniProt P41235); test: Effect on HNF4A(NR2A1) dependent reporter activity in HEK293 cells at 20 uM; format: cell-based; summary of the method: as §1
[10] = molecular target: COUP transcription factor 1 (Homo sapiens) (UniProt P10589); test: Effect on TFCOUP1(NR2F1) dependent reporter activity in HEK293 cells at 20 uM; format: cell-based
Summary of the method: (§3)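 Cotransfection assay in HEK293 cells with Gal4 DNA-binding domain–nuclear receptor fusions, covering a panel of all 48 human nuclear receptors. Compounds were tested at 20 μM, with reporter luciferase as the read-out. Mean ± s.e.m., n=3.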

[11] = molecular target: Thyroid hormone receptor alpha (Homo sapiens) (UniProt P10827); test: Effect on THRA(NR1A1) dependent reporter activity in HEK293 cells at 20 uM; format: cell-based; summary of the method: as §3
Mus musculus [12] = test: Decreased expression of REV-ERB responsive gene Cyp7a1 in mouse liver after 6 days at 100 mg/kg; format: functional, organism-based; design: dose 100 mg/kg
[13] = molecular target: Steroid hormone receptor ERR1 (Homo sapiens) (UniProt P11474); test: Effect on ERR1(NR3B1) dependent reporter activity in HEK293 cells at 20 uM; format: cell-based; summary of the method: as §1
Mus musculus [14] = test: Decreased expression of REV-ERB responsive gene Srebf1 in mouse liver after 6 days at 100 mg/kg; format: functional, organism-based; design: dose 100 mg/kg
[15] = molecular target: Nuclear receptor subfamily 1 group I member 3 (Homo sapiens, UniProt Q14994); test: Effect on CAR(NR1I3) dependent reporter activity in HEK293 cells at 20 uM; format: cell-based; settings: hek293, 20 µM; summary of the method: as §1
[16] = molecular target: Nuclear receptor subfamily 1 group D member 2 (Homo sapiens, UniProt Q14995); test: Increased REV-ERB-beta LBD dependent repressor activity in HEK293 cell reporter assay; format: cell-based
[17] = molecular target: Steroid hormone receptor ERR2 (Homo sapiens) (UniProt O95718); test: Effect on ERR2(NR3B2) dependent reporter activity in HEK293 cells at 20 uM; format: cell-based; summary of the method: as §1
[18] = molecular target: Nuclear receptor subfamily 0 group B member 2 (Homo sapiens) (UniProt Q15466); test: Effect on SHP(NR0B2) dependent reporter activity in HEK293 cells at 20 uM; format: cell-based; summary of the method: as §3
[19] = molecular target: Steroidogenic factor 1 (Homo sapiens) (UniProt Q13285); test: Effect on SF1(NR5A1) dependent reporter activity in HEK293 cells at 20 uM; format: cell-based; summary of the method: as §1
[20] = molecular target: Photoreceptor-specific nuclear receptor (Homo sapiens) (UniProt Q9Y5X4); test: Effect on PNR(NR2E3) dependent reporter activity in HEK293 cells at 20 uM; format: cell-based; summary of the method: as §1
[21] = molecular target: Nuclear receptor subfamily 2 group E member 1 (Homo sapiens) (UniProt Q9Y466); test: Effect on TLX(NR2E1) dependent reporter activity in HEK293 cells at 20 uM; format: cell-based; summary of the method: as §3
Mus musculus [22] = test: Decreased expression of REV-ERB responsive gene Serpine1 in mouse liver after 6 days at 100 mg/kg; format: functional, organism-based; design: dose 100 mg/kg
[23] = molecular target: Nuclear receptor ROR-beta (Homo sapiens) (UniProt Q92753); test: Effect on RORB(NR1F2) dependent reporter activity in HEK293 cells at 20 uM
[24] = molecular target: Nuclear receptor subfamily 4 group A member 2 (Homo sapiens) (UniProt P43354); test: Effect on NURR1(NR4A2) dependent reporter activity in HEK293 cells at 20 uM; format: cell-based; summary of the method: as §1
[25] = molecular target: Nuclear receptor subfamily 2 group C member 2 (Homo sapiens) (UniProt P49116); test: Effect on TR4(NR2C2) dependent reporter activity in HEK293 cells at 20 uM; format: cell-based; summary of the method: as §3
[26] = molecular target: Peroxisome proliferator-activated receptor alpha (Homo sapiens) (UniProt Q07869); test: Effect on PPARA(NR1C1) dependent reporter activity in HEK293 cells at 20 uM; format: cell-based; summary of the method: as §1
[27] = Plasma concentration after 1 hour at 10mg/kg ip dose (10mg/ml suspension in 10%DMSO/10%Tween80); format: ADME, organism-based; settings: mouse, read-out: Conc_plasma; summary of the method: as §2
[28] = Plasma concentration after 8 hours at 10mg/kg ip dose (10mg/ml suspension in 10%DMSO/10%Tween80); format: ADME, organism-based; settings: mouse, read-out: Conc_plasma; summary of the method: as §2
[29] = molecular target: Nuclear receptor subfamily 4immunitygroup A member 1 (Homo sapiens) (UniProt P22736); test: Effect on GFRP1(NR4A1) dependent reporter activity in HEK293 cells at 20 uM; format: cell-based; summary of the method: as §1
[30] = molecular target: Nuclear receptor subfamily 1 group D member 1 (Homo sapiens) (UniProt P20393); test: Recruitment of co-repressor NcoR1 to REV-ERB-alpha; format: functional
Summary of the method: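 Biochemical corepressor-interaction assay using Luminex bead technology, measuring compound-dependent recruitment of an NCoR CoRNR box peptide to REV-ERBα. Mean ± s.e.m., n=3.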

[31] = molecular target: Estrogen receptor (Homo sapiens) (UniProt P03372); test: Effect on ESR1(NR3A1) dependent reporter activity in HEK293 cells at 20 uM; format: cell-based; summary of the method: as §1

Chain of Androgen receptor (Homo sapiens) (P10275 whole entry): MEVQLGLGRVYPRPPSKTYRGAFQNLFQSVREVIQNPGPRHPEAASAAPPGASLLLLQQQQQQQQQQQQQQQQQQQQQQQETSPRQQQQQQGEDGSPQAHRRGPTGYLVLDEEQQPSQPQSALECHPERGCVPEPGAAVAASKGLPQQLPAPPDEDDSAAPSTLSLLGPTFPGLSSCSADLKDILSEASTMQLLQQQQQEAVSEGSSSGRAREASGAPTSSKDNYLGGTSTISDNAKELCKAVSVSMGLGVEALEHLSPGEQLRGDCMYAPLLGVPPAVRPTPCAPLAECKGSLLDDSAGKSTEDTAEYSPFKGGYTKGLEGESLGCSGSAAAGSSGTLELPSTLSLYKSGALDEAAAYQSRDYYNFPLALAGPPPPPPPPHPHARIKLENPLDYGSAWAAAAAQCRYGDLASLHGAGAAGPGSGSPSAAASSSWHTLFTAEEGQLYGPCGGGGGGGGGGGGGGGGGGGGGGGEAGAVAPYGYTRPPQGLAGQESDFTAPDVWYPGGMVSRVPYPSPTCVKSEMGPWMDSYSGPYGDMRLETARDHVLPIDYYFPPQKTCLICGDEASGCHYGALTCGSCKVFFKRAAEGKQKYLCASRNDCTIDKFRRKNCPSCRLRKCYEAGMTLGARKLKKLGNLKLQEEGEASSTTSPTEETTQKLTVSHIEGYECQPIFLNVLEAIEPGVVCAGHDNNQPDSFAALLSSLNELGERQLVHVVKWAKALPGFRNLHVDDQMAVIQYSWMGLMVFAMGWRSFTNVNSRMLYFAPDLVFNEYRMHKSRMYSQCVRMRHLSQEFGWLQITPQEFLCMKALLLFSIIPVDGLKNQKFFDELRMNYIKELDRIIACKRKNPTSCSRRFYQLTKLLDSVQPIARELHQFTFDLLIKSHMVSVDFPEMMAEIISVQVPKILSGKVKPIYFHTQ
Chain of Nuclear receptor subfamily 1 group I member 3 (Q14994 whole entry, the tested form may be a part): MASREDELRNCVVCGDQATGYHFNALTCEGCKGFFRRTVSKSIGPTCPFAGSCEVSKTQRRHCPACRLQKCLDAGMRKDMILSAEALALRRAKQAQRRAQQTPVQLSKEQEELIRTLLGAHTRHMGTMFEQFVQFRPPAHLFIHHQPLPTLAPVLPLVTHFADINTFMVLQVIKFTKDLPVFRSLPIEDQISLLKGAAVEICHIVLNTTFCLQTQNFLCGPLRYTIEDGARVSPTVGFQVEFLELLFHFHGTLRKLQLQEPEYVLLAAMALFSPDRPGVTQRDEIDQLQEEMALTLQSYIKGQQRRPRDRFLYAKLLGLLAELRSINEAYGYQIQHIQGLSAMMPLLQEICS
Chain of Steroid hormone receptor ERR1 (Homo sapiens) (P11474 whole entry): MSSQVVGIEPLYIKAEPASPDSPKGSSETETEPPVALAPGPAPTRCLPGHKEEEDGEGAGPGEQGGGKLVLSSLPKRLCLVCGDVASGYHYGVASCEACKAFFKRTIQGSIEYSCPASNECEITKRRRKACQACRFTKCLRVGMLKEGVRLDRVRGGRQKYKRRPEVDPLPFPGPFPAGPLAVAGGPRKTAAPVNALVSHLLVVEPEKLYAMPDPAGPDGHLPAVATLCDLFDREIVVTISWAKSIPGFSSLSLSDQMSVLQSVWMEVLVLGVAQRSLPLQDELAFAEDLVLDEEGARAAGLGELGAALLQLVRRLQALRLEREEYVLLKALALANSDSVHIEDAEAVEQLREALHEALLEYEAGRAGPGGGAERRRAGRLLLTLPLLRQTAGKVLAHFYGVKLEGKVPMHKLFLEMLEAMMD
Chain of Nuclear receptor subfamily 2 group E member 1 (Homo sapiens) (Q9Y466 whole entry): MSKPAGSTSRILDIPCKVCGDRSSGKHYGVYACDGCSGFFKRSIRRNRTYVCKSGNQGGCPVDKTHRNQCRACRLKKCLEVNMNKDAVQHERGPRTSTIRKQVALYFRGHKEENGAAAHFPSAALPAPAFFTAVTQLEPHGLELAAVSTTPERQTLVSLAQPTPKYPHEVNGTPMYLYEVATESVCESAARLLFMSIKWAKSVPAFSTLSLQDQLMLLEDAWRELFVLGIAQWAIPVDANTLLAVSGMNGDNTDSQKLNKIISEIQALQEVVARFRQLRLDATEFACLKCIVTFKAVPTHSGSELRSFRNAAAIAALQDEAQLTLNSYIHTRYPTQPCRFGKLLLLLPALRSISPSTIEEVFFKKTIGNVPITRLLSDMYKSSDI
Chain of Peroxisome proliferator-activated receptor alpha (Homo sapiens) (Q07869 whole entry): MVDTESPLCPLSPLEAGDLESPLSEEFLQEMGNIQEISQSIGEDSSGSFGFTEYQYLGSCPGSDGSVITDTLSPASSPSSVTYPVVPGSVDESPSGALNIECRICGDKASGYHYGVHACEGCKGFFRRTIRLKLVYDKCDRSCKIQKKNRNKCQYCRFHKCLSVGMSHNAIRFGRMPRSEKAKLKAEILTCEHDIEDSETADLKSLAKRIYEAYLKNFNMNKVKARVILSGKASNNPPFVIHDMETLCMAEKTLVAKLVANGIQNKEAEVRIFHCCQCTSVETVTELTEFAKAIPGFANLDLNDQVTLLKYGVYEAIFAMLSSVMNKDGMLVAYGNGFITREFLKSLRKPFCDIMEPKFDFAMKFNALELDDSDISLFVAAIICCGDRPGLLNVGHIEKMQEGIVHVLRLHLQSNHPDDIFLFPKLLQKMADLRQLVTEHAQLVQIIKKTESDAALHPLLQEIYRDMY
Chain of Nuclear receptor ROR-beta (Homo sapiens) (Q92753 whole entry, looked up): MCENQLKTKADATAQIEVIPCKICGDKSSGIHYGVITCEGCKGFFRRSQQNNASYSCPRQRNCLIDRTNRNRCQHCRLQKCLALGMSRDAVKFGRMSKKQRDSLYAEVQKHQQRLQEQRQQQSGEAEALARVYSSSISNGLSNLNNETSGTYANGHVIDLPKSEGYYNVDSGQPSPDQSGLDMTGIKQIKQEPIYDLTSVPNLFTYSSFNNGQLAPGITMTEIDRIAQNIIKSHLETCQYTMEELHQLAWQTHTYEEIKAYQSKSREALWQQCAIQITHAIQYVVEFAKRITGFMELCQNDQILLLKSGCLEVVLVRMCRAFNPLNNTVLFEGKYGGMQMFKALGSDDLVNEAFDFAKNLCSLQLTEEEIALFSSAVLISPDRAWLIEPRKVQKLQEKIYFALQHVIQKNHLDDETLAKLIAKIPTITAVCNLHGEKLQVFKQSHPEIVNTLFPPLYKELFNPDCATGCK
Chain of Thyroid hormone receptor alpha (Homo sapiens) (P10827 whole entry): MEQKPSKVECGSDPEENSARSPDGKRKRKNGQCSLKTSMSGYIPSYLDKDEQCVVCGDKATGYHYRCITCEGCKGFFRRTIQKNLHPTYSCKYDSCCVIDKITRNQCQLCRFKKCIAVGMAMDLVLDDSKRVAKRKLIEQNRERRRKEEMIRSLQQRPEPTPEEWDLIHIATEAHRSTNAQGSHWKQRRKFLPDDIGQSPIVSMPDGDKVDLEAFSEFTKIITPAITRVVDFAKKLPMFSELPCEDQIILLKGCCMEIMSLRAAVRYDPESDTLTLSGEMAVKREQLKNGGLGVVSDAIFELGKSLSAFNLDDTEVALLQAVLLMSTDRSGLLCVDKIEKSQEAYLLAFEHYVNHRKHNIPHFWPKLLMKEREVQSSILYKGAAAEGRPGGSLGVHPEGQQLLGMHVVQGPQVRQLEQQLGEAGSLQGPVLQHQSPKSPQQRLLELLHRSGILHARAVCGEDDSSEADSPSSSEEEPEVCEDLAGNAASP
Chain of Steroidogenic factor 1 (Homo sapiens) (Q13285 whole entry): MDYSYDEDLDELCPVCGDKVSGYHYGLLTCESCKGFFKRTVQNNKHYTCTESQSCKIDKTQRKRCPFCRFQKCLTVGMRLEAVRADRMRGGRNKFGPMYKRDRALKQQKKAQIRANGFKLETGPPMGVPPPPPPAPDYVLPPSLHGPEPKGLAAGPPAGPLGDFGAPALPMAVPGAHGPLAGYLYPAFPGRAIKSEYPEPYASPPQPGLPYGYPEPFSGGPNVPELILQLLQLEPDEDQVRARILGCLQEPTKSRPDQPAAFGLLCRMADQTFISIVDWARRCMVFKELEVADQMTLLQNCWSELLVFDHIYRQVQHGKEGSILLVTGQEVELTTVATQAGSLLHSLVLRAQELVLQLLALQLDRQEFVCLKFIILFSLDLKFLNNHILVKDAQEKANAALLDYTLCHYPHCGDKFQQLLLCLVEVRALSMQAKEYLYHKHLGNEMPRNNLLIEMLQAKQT
Chain of COUP transcription factor 1 (Homo sapiens) (P10589 whole entry, the tested form may be a part): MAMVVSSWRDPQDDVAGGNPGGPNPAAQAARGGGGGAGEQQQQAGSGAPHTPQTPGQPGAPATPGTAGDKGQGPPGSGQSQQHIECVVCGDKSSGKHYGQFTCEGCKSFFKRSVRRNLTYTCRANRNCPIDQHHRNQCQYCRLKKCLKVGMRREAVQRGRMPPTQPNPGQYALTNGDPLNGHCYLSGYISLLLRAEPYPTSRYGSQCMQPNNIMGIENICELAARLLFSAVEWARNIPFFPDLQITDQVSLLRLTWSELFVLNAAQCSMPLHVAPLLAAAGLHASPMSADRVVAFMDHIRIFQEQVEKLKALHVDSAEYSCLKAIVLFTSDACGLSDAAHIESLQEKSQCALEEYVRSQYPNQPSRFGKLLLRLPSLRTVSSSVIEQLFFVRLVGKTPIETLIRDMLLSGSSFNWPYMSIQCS
Chain of Nuclear receptor subfamily 4immunitygroup A member 1 (Homo sapiens) (P22736 whole entry): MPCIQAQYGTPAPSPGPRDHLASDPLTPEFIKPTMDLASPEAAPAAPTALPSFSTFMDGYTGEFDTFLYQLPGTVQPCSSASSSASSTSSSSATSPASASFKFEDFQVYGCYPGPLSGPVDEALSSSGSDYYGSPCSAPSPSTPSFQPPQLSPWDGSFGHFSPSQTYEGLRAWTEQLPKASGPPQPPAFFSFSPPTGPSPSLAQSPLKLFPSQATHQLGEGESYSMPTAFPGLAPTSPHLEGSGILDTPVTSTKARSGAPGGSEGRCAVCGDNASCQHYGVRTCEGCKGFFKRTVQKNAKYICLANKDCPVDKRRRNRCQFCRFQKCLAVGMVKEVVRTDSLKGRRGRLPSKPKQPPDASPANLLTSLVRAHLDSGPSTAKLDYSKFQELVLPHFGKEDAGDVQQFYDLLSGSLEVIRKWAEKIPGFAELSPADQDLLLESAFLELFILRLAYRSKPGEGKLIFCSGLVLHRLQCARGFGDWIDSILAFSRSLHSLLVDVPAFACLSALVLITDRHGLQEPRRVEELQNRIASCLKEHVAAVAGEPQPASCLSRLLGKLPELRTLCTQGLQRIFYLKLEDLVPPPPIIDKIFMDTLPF

| Structure (SMILES) | inhibition [1] | inhibition [2] | inhibition [4] | inhibition [5] | concentration at 2 h [6] [nM] | concentration at 4 h [7] [nM] | inhibition [8] | inhibition [9] | inhibition [10] | inhibition [11] | Reduced_Cyp7a1_gene_exp (Mus musculus [12]) | inhibition [13] | Reduced_Srebf1_gene_exp (Mus musculus [14]) | Inhibition [15] | IC50 [16] | inhibition [17] | inhibition [18] | inhibition [19] | inhibition [20] | inhibition [21] | other results |
| --- | --- | --- | --- | --- | --- | --- | --- | --- | --- | --- | --- | --- | --- | --- | --- | --- | --- | --- | --- | --- | --- |
| CCOC(=O)N1CCC(CN(Cc2ccc(Cl)cc2)Cc2ccc([N+](=O)[O-])s2)C1 (configuration not stated) [SR9009] | inactive | inactive | inactive | inactive | 22900 | 220 | inactive | inactive | inactive | inactive | Active | inactive | Active | Not Active | 800 nM (agonist) | inactive | inactive | inactive | inactive | inactive | concentration at 8 h ([3]; brain, read-out: Conc_brain): 110 nM; Reduced_Serpine1_gene_exp (Mus musculus [22]): Active; inhibition [23]: inactive; inhibition [24]: inactive; inhibition [25]: inactive; inhibition [26]: inactive; concentration at 1 h [27]: 1400 nM; concentration at 8 h [28]: 130 nM; inhibition [29]: inactive; NcoR1_recruitment [30]: Dose-dependent effect; inhibition [31]: inactive |
| CCCCCNC(=O)N1CCC(CN(Cc2ccc(Cl)cc2)Cc2ccc([N+](=O)[O-])s2)C1 (configuration not stated) [SR9011] | inactive | inactive | inactive | inactive | 15300 | 110 | inactive | inactive | inactive | inactive | Active | inactive | Active | Not Active | 560 nM (agonist) | inactive | inactive | inactive | inactive | inactive | Conc_brain ([3]; in vivo, 8 h): Not Detected; Reduced_Serpine1_gene_exp (Mus musculus [22]): Active; inhibition [23]: inactive; inhibition [24]: inactive; inhibition [25]: inactive; inhibition [26]: inactive; concentration at 1 h [27]: 1550 nM; concentration at 8 h [28]: 10 nM; inhibition [29]: inactive; NcoR1_recruitment [30]: Dose-dependent effect; inhibition [31]: inactive |
